# Assay results reported in ChEMBL document CHEMBL3351561, “Discovery of 9-(1-anilinoethyl)-2-morpholino-4-oxo-pyrido[1,2-a]pyrimidine-7-carboxamides as PI3Kβ/δ inhibitors for the treatment of PTEN-deficient tumours” (Bioorg Med Chem Lett, 2014).
# Tests used:
# [1] = Ratio of total plasma concentration in PTEN-null human PC3 cells xenografted in SCID mouse at 50 mg/kg, po single dose at 0.5 hrs to IC50 for PI3Kbeta in human […] cells; design: species or system PC-3
# Outline: (§1)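 SCID mice bearing PTEN-null PC3 prostate tumour xenografts got a single oral dose given as a suspension. Total plasma concentration was measured at the sampled time points (0.5, 4 or 8 h). The value is the […] cover over the PI3Kβ cellular IC50, which comes from inhibition of Ser473 Akt phosphorylation in PTEN-null MDA-MB-468 breast adenocarcinoma cells.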
# [2] = Ratio of total plasma concentration in PTEN-null human PC3 cells xenografted in SCID mouse at 50 mg/kg, po single dose at 4 hrs to IC50 for PI3Kbeta in human […] cells; design: species or system PC-3; outline: as §1
# [3] = target: T1, Phosphatidylinositol 4,5-bisphosphate 3-kinase catalytic subunit beta isoform (Homo sapiens, UniProt P42338); assay: Inhibition of PI3Kbeta in human MAD-MB-468 cells assessed as inhibition of Ser473 Akt phosphorylation by cellular potency assay
# T1 sequence (P42338 whole entry, canonical isoform): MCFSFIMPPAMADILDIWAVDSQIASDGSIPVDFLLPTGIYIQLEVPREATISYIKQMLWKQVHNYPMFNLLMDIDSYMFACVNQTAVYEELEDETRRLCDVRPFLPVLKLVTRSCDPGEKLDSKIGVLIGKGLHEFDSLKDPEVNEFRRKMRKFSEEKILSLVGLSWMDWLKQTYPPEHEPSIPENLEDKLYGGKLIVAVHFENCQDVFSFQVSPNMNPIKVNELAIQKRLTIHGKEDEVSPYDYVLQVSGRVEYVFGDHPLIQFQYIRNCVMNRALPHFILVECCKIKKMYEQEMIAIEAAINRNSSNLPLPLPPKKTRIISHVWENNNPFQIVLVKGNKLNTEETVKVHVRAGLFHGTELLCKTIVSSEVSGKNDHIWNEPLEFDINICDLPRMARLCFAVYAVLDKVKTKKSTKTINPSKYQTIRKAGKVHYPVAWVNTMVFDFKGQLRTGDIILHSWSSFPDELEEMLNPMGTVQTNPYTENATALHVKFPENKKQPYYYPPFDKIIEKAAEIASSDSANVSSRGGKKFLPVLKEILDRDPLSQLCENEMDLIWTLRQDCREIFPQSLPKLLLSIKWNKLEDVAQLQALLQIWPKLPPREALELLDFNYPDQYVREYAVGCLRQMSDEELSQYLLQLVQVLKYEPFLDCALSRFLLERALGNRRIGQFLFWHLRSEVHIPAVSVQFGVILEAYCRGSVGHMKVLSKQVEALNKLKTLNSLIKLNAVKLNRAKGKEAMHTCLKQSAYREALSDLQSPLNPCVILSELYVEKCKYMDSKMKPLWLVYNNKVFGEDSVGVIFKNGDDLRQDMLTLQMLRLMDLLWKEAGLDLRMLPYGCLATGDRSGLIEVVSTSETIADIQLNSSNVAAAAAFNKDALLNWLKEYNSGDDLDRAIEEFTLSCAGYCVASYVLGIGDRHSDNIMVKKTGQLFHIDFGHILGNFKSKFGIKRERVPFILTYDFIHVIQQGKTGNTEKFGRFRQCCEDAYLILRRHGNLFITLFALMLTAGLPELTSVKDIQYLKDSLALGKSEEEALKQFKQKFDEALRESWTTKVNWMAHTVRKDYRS
# [4] = Apparent permeability from apical (pH 6.5) to […] of human Caco2 cells; assay type: ADME, cell-based; settings: Caco-2, pH 6.5
# [5] = Buffer/octanol partition coefficient, log D of the compound at pH 7.4 by shake flask method; assay type: physicochemical
# Outline: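 LogD at pH 7.4 was measured by shake-flask with a buffer/octanol volume ratio of 100:1.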
# [6] = target: T2, Phosphatidylinositol 4,5-bisphosphate 3-kinase catalytic subunit alpha isoform (Homo sapiens, UniProt P42336); assay: Inhibition of human recombinant PI3Kalpha assessed as depletion of ATP substrate by Ultra Glo luciferase assay
# T2 sequence (P42336 whole entry, canonical isoform): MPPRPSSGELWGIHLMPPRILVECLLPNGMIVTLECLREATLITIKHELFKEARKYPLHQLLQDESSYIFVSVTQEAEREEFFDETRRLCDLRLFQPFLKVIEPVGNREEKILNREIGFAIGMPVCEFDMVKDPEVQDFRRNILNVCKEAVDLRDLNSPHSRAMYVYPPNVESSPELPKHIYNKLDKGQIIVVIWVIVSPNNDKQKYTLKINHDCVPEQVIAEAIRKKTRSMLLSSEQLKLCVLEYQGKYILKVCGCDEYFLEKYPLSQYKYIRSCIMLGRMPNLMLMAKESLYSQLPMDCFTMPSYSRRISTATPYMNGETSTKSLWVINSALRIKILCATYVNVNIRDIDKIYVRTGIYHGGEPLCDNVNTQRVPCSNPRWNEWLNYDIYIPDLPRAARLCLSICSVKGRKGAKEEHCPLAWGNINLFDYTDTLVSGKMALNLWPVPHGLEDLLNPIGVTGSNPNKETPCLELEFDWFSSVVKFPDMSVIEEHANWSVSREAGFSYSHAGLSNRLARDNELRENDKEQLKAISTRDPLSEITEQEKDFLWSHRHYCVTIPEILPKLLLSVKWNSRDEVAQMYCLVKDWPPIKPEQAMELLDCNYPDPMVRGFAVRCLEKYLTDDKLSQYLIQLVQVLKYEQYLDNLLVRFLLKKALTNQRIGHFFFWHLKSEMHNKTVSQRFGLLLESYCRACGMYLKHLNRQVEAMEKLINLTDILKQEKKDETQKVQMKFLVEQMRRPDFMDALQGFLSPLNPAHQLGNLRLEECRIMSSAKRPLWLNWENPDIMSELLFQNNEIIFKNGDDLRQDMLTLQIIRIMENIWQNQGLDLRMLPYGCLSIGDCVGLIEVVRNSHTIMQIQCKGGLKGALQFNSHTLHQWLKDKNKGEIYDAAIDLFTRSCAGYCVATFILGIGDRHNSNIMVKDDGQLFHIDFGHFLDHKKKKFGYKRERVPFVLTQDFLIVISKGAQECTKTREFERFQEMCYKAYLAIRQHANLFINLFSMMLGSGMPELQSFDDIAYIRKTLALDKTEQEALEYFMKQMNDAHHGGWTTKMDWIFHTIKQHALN
# Outline: (§2)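 Enzyme IC50s are reported as the geometric mean of 3 or more values.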
# [7] = target: T1, Phosphatidylinositol 4,5-bisphosphate 3-kinase catalytic subunit beta isoform; assay: Inhibition of human recombinant PI3Kbeta assessed as depletion of ATP substrate by Ultra Glo luciferase assay; outline: as §2
# [8] = target: Phosphatidylinositol 4,5-bisphosphate 3-kinase catalytic subunit gamma isoform (Homo sapiens, UniProt P48736); assay: Inhibition of human recombinant PI3Kgamma assessed as depletion of ATP substrate by Ultra Glo luciferase assay; outline: as §2
# Chain of Phosphatidylinositol 4,5-bisphosphate 3-kinase catalytic subunit gamma isoform (P48736 whole entry, canonical isoform): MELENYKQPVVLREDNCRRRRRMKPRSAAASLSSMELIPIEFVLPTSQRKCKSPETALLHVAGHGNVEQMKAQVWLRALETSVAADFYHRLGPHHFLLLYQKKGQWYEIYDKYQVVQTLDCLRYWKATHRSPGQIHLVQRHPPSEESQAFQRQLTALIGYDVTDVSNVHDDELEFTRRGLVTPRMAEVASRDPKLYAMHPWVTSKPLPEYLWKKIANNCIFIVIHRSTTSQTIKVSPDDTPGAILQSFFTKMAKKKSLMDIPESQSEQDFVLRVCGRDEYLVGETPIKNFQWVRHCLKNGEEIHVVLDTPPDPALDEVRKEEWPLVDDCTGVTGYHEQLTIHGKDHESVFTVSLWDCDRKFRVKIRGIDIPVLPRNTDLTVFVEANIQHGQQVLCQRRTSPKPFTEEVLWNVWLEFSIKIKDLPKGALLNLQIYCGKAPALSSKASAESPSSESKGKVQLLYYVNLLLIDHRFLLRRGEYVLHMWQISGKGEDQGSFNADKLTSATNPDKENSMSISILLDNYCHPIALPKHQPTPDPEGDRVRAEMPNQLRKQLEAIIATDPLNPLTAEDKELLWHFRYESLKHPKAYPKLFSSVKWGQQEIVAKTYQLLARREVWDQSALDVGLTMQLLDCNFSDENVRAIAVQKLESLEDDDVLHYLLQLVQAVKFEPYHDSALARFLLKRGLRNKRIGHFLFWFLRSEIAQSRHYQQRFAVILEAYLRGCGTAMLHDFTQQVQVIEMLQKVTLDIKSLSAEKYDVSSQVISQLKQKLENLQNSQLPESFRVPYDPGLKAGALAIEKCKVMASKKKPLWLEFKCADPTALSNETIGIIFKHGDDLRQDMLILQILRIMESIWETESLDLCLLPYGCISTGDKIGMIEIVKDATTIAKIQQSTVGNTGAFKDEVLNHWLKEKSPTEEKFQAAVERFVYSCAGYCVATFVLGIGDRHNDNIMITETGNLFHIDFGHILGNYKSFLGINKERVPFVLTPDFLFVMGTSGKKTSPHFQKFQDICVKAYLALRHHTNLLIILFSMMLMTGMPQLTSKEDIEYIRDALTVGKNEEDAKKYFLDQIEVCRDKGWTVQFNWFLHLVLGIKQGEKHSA
# [9] = target: T3, Phosphatidylinositol 4,5-bisphosphate 3-kinase catalytic subunit delta isoform (Homo sapiens, UniProt O00329); assay: Inhibition of human recombinant PI3Kdelta assessed as depletion of ATP substrate by Ultra Glo luciferase assay; outline: as §2
# T3 sequence (O00329 whole entry): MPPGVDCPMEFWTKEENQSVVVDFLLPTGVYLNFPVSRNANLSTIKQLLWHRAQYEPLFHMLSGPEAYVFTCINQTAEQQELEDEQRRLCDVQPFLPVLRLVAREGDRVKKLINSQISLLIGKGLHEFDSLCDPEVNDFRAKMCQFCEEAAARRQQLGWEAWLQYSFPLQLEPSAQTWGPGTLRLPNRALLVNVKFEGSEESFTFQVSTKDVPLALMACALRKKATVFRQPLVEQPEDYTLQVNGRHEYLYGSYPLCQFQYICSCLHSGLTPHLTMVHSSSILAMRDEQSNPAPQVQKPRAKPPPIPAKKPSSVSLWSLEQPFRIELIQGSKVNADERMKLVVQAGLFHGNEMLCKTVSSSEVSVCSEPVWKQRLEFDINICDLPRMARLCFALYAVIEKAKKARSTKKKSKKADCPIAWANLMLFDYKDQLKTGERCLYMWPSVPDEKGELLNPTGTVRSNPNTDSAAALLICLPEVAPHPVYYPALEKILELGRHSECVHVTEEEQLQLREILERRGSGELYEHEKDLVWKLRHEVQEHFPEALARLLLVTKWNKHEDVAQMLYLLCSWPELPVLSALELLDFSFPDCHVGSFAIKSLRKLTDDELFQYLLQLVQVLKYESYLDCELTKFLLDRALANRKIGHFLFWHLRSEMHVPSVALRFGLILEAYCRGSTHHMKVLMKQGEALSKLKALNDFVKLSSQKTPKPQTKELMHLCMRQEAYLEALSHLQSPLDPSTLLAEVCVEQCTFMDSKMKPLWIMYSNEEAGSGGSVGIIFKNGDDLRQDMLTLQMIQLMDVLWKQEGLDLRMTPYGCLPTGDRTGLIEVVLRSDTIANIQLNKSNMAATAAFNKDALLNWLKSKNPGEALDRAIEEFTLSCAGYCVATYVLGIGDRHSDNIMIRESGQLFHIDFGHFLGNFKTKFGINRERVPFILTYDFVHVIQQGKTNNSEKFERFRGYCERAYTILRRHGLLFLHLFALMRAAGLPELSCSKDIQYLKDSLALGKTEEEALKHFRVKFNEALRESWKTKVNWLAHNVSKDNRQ
# [10] = target: T2, Phosphatidylinositol 4,5-bisphosphate 3-kinase catalytic subunit alpha isoform; assay: Inhibition of PI3Kalpha in human BT474 cells assessed as inhibition of […] Akt phosphorylation after 2 hrs by fluorescence assay; assay type: cell-based, BT-474
# Outline: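 BT474 cells were seeded in DMEM with 10% FCS and 1% glutamine and left to adhere overnight, then treated with compound in DMSO for 2 h at 37 °C and 5% CO2. Cells were lysed with a phosphatase/protease-inhibitor buffer. Lysate was captured on anti-total-Akt plates, probed with anti-phospho-Akt Thr308 and an HRP secondary, and read by fluorescence (ex 325/em 420 nm). Values are the geometric mean of ≥2 determinations.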
# [11] = Fraction unbound in mouse plasma; assay type: ADME, cell-free
# Outline: (§3)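 Protein binding was measured in nude mouse plasma and in human plasma and is expressed as fraction unbound (%).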
# [12] = Fraction unbound in human plasma; assay type: ADME, cell-free; outline: as §3
# [13] = Clearance in mouse plasma at 5 umol/kg, iv and 30 umol/kg, po; assay type: ADME, organism-based
# Outline: (§4)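 […] mice were dosed at 5 µmol/kg i.v. and 30 µmol/kg p.o. Clearance is given in mL/min/kg and oral bioavailability in %.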
# [14] = Bioavailability in mouse plasma at 5 umol/kg, iv and 30 umol/kg, po; assay type: ADME, organism-based; outline: as §4
# Mus musculus [15] = assay: Inhibition of Akt phosphorylation in SCID mouse xenografted with PTEN-null human PC3 cells at 50 mg/kg, po measured after 30 mins; assay type: functional; settings: PC-3, 0.5 h
# Outline: (§5)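 SCID mice carrying PTEN-null PC3 prostate xenografts received a single oral dose as a suspension (50, 100 or 200 mg/kg).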
# Mus musculus [16] = assay: Inhibition of Akt phosphorylation in SCID mouse xenografted with PTEN-null human PC3 cells at 50 mg/kg, po measured after 4 hrs; assay type: functional; settings: PC-3, 4 h; outline: as §5
# [17] = Total plasma concentration in SCID mouse xenografted with PTEN-null human PC3 cells at 50 mg/kg, po measured after 30 mins; assay type: ADME, organism-based, PC-3; design: dose 50 mg/kg, route oral
# Outline: (§6)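 Total plasma concentration was measured in SCID mice carrying PC3 xenografts after a single oral dose given as a suspension (50, 100 or 200 mg/kg). Samples were taken at 0.5 to 8 h.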
# [18] = Total plasma concentration in SCID mouse xenografted with PTEN-null human PC3 cells at 50 mg/kg, po measured after 4 hrs; assay type: ADME, organism-based, PC-3; design: dose 50 mg/kg, route oral; outline: as §6
# Homo sapiens = species: Homo sapiens; assay: Ratio of IC50 for PI3Kalpha human BT474 cells to IC50 PI3Kbeta in human […] cells
# [19] = Ratio of total plasma concentration in PTEN-null human PC3 cells xenografted in SCID mouse at 100 mg/kg, po single dose at 0.5 hrs to IC50 for PI3Kbeta in human […] cells; design: species or system PC-3; outline: as §1
# [20] = Ratio of total plasma concentration in PTEN-null human PC3 cells xenografted in SCID mouse at 100 mg/kg, po single dose at 4 hrs to IC50 for PI3Kbeta in human MAD-MB-468 cells; design: species or system PC-3
# [21] = Intrinsic clearance in human hepatocytes measured per 10^6 cells; assay type: ADME, cell-based, Hepatocyte; settings: read-out: CLH
# Outline: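 Intrinsic clearance was measured in human hepatocytes and is expressed in µL/min/10^6 cells.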
# [22] = Solubility of the compound in phosphate buffer at pH 7.4; assay type: physicochemical
# Outline: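 Solubility was measured from solid material in phosphate buffer at pH 7.4.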
# [23] = Half life in mouse plasma at 5 umol/kg, iv and 30 umol/kg, po; assay type: ADME, organism-based
# Mus musculus [24] = assay: Inhibition of Akt phosphorylation in SCID mouse xenografted with PTEN-null human PC3 cells at 100 mg/kg, po measured after 30 mins; assay type: functional; settings: PC-3, 0.5 h; outline: as §5
# Mus musculus [25] = assay: Inhibition of Akt phosphorylation in SCID mouse xenografted with PTEN-null human PC3 cells at 100 mg/kg, po measured after 4 hrs; assay type: functional; settings: PC-3, 4 h; outline: as §5
# [26] = Total plasma concentration in SCID mouse xenografted with PTEN-null human PC3 cells at 100 mg/kg, po measured after 30 mins; assay type: ADME, organism-based, PC-3; design: dose 100 mg/kg, route oral; outline: as §6
# [27] = Total plasma concentration in SCID mouse xenografted with PTEN-null human PC3 cells at 100 mg/kg, po measured after 4 hrs; assay type: ADME, organism-based, PC-3; design: dose 100 mg/kg, route oral; outline: as §6
# [28] = Total plasma concentration in SCID mouse xenografted with PTEN-null human PC3 cells at 200 mg/kg, po measured after 30 mins; assay type: ADME, organism-based, PC-3; design: dose 200 mg/kg, route oral; outline: as §6
# [29] = Total plasma concentration in SCID mouse xenografted with PTEN-null human PC3 cells at 200 mg/kg, po measured after 4 hrs; assay type: ADME, organism-based, PC-3; design: dose 200 mg/kg, route oral; outline: as §6
# [30] = Total plasma concentration in SCID mouse xenografted with PTEN-null human PC3 cells at 200 mg/kg, po measured after 8 hrs; assay type: ADME, organism-based, PC-3; design: dose 200 mg/kg, route oral; outline: as §6
# [31] = Ratio of total plasma concentration in PTEN-null human PC3 cells xenografted in SCID mouse at 200 mg/kg, po single dose at 0.5 hrs to IC50 for PI3Kbeta in human […] cells; design: species or system PC-3; outline: as §1
# [32] = Ratio of total plasma concentration in PTEN-null human PC3 cells xenografted in SCID mouse at 200 mg/kg, po single dose at 4 hrs to IC50 for PI3Kbeta in human […] cells; design: species or system PC-3; outline: as §1
# [33] = Ratio of total plasma concentration in PTEN-null human PC3 cells xenografted in SCID mouse at 200 mg/kg, po single dose at 8 hrs to IC50 for PI3Kbeta in human […] cells; design: species or system PC-3; outline: as §1
# Mus musculus [34] = assay: Inhibition of Akt phosphorylation in SCID mouse xenografted with PTEN-null human PC3 cells at 200 mg/kg, po measured after 30 mins; assay type: functional; settings: PC-3, 0.5 h; outline: as §5
# Mus musculus [35] = assay: Inhibition of Akt phosphorylation in SCID mouse xenografted with PTEN-null human PC3 cells at 200 mg/kg, po measured after 4 hrs; assay type: functional; settings: PC-3, 4 h; outline: as §5
# Mus musculus [36] = assay: Inhibition of Akt phosphorylation in SCID mouse xenografted with PTEN-null human PC3 cells at 200 mg/kg, po measured after 8 hrs; assay type: functional; settings: PC-3, 8 h; outline: as §5
IC50 [3],Papp A→B [4],logD [5],IC50 [6],IC50 [7],IC50 [8],IC50 [9],IC50 [10],fraction unbound [11],fraction unbound [12],clearance [13],bioavailability [14],hepatocyte CLint [21],solubility [22],SMILES,Ratio IC50 (Homo sapiens),further results
4 nM,0.9 ×10⁻⁶ cm/s,2.7,92 nM,7 nM,670 nM,51 nM,970 nM,0.016,0.033,10 mL/min/kg,39%,,,"CC(Nc1cccc(Cl)c1F)c1cc(C(=O)NCCN(C)C)cn2c(=O)cc(N3CCOCC3)nc12 (single isomer, unassigned; (-))",240,Ratio [1]: 83; Ratio [2]: 48; inhibition in vivo at 50 mg/kg (Mus musculus [15]): 26%; inhibition in vivo at 50 mg/kg (Mus musculus [16]): 40%; concentration at 0.5 h [17]: 21 µM; concentration at 4 h [18]: 12 µM
62 nM,34 ×10⁻⁶ cm/s,2.3,1300 nM,37 nM,13500 nM,230 nM,11600 nM,0.12,0.21,45 mL/min/kg,70%,3 µL/min/1e6 cells,130 µM,"CC(Nc1ccc(F)cc1)c1cc(C(=O)N(C)C)cn2c(=O)cc(N3CCOCC3)nc12 (single isomer, unassigned; (-))",190,Ratio [19]: 140; Ratio [20]: 16; half-life [23]: 1.1 h; inhibition in vivo at 100 mg/kg (Mus musculus [24]): 85%; inhibition in vivo at 100 mg/kg (Mus musculus [25]): 60%; concentration at 0.5 h [26]: 71 µM; concentration at 4 h [27]: 8.1 µM
34 nM,44 ×10⁻⁶ cm/s,2.7,340 nM,7 nM,3000 nM,45 nM,4700 nM,0.087,0.14,74 mL/min/kg,35%,9 µL/min/1e6 cells,20 µM,"CC(Nc1ccc(F)c(F)c1)c1cc(C(=O)N(C)C)cn2c(=O)cc(N3CCOCC3)nc12 (single isomer, unassigned; (-))",,concentration at 0.5 h [28]: 3.9 µM; concentration at 4 h [29]: 2.3 µM; concentration at 8 h [30]: 0.3 µM; Ratio [31]: 10; Ratio [32]: 5.9; Ratio [33]: 2.5; inhibition in vivo at 200 mg/kg (Mus musculus [34]): 81%; inhibition in vivo at 200 mg/kg (Mus musculus [35]): 81%; inhibition in vivo at 200 mg/kg (Mus musculus [36]): 71%
